According to ChEMBL document CHEMBL1123026, “Preparation and antiarthritic and analgesic activity of 4,5-diaryl-2-(substituted thio)-1H-imidazoles and their sulfoxides and sulfones” (1985):

Experiments:
Format in all cases: functional
Rattus norvegicus [1] = assay: Effective dose determined against rat adjuvant arthritis after peroral administration; settings: po
Summary of the method: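 Male Lewis rats (130-150 g) given 0.1 mL Mycobacterium butyricum adjuvant (5 mg/mL in mineral oil) s.c. into the right hind paw; arthritis developed for 2 weeks. Groups of 10 matched for severity were dosed orally by gavage in PVA-acacia vehicle (10 mL/kg) for 7 days. Uninjected left paw volume was measured the day after the last dose. Percent decrease was calculated vs arthritic and nonarthritic controls. ED50 was read from a visually fitted semilog dose-response line.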

Mus musculus = assay: Effective dose determined by mouse phenyl-p-benzoquinone writhing (PQW) assay after peroral administration; settings: po
Summary of the method: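 Fasted (17-21 h) female white mice, 5-20 per double-blind test, dosed orally with compound suspended in 1% methylcellulose. 0.20 mL aqueous 0.01% phenyl-p-benzoquinone given i.p. 6 min before a 10-min observation for stretching/writhing. ED50 (dose protecting 50% of mice) calculated by the moving-average method.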

Rattus norvegicus [2] = assay: Decrease in paw volume by the effect of compound at a dose of 100 mg/kg
Summary of the method: (§1)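 Male Lewis rats (130-150 g) got 0.1 mL adjuvant (heat-killed Mycobacterium butyricum, 5 mg/mL in mineral oil) subplantar in the right hind paw and were left 2 weeks. Groups of 10 matched for severity were dosed orally by gavage (PVA-acacia vehicle, 10 mL/kg) for 7 days. Uninjected left hind paw volume was read the next day. % decrease = (arthritic control − treated)/(arthritic − nonarthritic control) × 100; Student's t-test.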

Rattus norvegicus [3] = assay: Decrease in paw volume by the effect of compound at a dose of 50 mg/kg; summary of the method: as §1
Rattus norvegicus [4] = assay: Decrease in paw volume was evaluated at dose 25 mg/kg; summary of the method: as §1

SMILES | ED50 (Rattus norvegicus [1]) [mg/kg] | ED50 (Mus musculus) [mg/kg] | further results
COc1ccc(-c2nc(SC)[nH]c2-c2ccc(OC)cc2)cc1 | 4.5 | > 135 | 
COc1ccc(-c2nc(S(=O)(=O)C(F)(F)C(F)F)[nH]c2-c2ccc(OC)cc2)cc1 | 1.4 |  | 
O=S(=O)(CCC(F)(F)F)c1nc(-c2ccccc2)c(-c2ccccc2)[nH]1 | > 75 | > 135 | 
COc1ccc(-c2[nH]c(SC(F)(F)C(F)F)nc2-c2ccccc2)cc1 | 30 | > 130 | 
FC(F)C(F)(F)Sc1nc(-c2ccc(Cl)cc2)c(-c2ccc(Cl)cc2)[nH]1 | 0.33 | > 135 | 
O=S(=O)(c1nc(-c2ccccc2)c(-c2ccccc2)[nH]1)C(F)(F)C(F)F | 0.095 |  | 
CSc1nc(-c2ccc(F)cc2)c(-c2ccc(F)cc2)[nH]1 | 4 | > 130 | 
Fc1ccc(-c2[nH]c(SC(F)(F)C(F)F)nc2-c2ccc(Cl)cc2)cc1 |  | > 130 | 
Fc1ccc(-c2nc(SC(F)(F)C(F)F)[nH]c2-c2ccc(C(F)(F)F)cc2)cc1 |  | > 130 | 
FC(F)C(F)(F)Sc1nc(-c2ccc(C(F)(F)F)cc2)c(-c2ccccc2)[nH]1 |  | > 130 | 
Cc1ccc(-c2nc(SC(F)(F)C(F)F)[nH]c2-c2ccc(C)cc2)cc1 | 27 | > 130 | 
COc1ccc(-c2nc([S+]([O-])CC(F)(F)F)[nH]c2-c2ccc(OC)cc2)cc1 (stereo not given) | 11 |  | 
Cc1ccc(-c2[nH]c(S(C)(=O)=O)nc2-c2ccccc2)cc1 |  | > 130 | Decrease (Rattus norvegicus [2]): 45%
COc1ccc(-c2nc([S+](C)[O-])[nH]c2-c2ccc(OC)cc2)cc1 (stereo not given) | 6.5 | > 135 | 
CS(=O)(=O)c1nc(-c2ccc(Cl)cc2)c(-c2ccc(Cl)cc2)[nH]1 |  | 3.7 | 
CCCC[S+]([O-])c1nc(-c2ccccc2)c(-c2ccccc2)[nH]1 (stereo not given) | > 100 | > 130 | 
COc1ccc(-c2nc(SC[S+](C)[O-])[nH]c2-c2ccc(OC)cc2)cc1 (stereo not given) | 52 |  | 
[O-][S+](CCC(F)(F)C(F)(F)F)c1nc(-c2ccccc2)c(-c2ccccc2)[nH]1 (stereo not given) | > 75 | > 130 | 
FC(Br)C(F)(F)Sc1nc(-c2ccccc2)c(-c2ccccc2)[nH]1 (stereo not given) | 11 | > 130 | 
CSCSc1nc(-c2ccccc2)c(-c2ccccc2)[nH]1 | > 50 | > 130 | 
Fc1ccc(-c2nc(SC(F)F)[nH]c2-c2ccc(F)cc2)cc1 |  | > 130 | 
CCCS(=O)(=O)c1nc(-c2ccccc2)c(-c2ccccc2)[nH]1 |  | > 130 | Decrease (Rattus norvegicus [2]): 26%
FC(F)(F)Sc1nc(-c2ccc(Cl)c(Cl)c2)c(-c2ccccc2)[nH]1 |  | > 130 | 

SMILES | ED50 (Rattus norvegicus [1]) [mg/kg] | ED50 (Mus musculus) [mg/kg] | further results
C=CCS(=O)(=O)c1nc(-c2ccc(OC)cc2)c(-c2ccc(OC)cc2)[nH]1 | 10 | > 130 | 
FC(F)Sc1nc(-c2ccccc2)c(-c2ccccc2)[nH]1 | 27 | > 130 | 
FCC(F)(F)Sc1nc(-c2ccccc2)c(-c2ccccc2)[nH]1 | 2 | > 135 | 
CS(=O)(=O)c1nc(-c2ccc(F)cc2)c(-c2ccc(C(F)(F)F)cc2)[nH]1 |  | > 130 | 
[O-][S+](CCC(F)(F)F)c1nc(-c2ccccc2)c(-c2ccccc2)[nH]1 (stereo not given) | > 75 | > 130 | 
CSc1nc(-c2ccc(F)cc2)c(-c2ccc(C(F)(F)F)cc2)[nH]1 |  | > 130 | 
C[S+]([O-])c1nc(-c2cccc(F)c2)c(-c2ccccc2)[nH]1 (stereo not given) |  | > 130 | Decrease (Rattus norvegicus [2]): 67%
COc1ccc(-c2[nH]c(SC(F)(F)C(F)F)nc2-c2ccc(F)cc2)cc1 |  | > 130 | 
CS(=O)(=O)c1nc(-c2ccc(F)cc2)c(-c2ccc(F)cc2)[nH]1 |  | > 130 | 
CCS(=O)(=O)c1nc(-c2ccccc2)c(-c2ccccc2)[nH]1 |  | > 135 | Decrease (Rattus norvegicus [2]): 32%
FC(F)C(F)(F)Sc1nc(-c2ccc(Cl)cc2)c(-c2ccccc2)[nH]1 |  | > 130 | 
FC(F)(F)CSc1nc(-c2ccc(Cl)cc2)c(-c2ccc(Cl)cc2)[nH]1 | 4 | > 130 | 
FC(F)(F)C(F)(F)CSc1nc(-c2ccccc2)c(-c2ccccc2)[nH]1 |  | > 135 | 
FC(F)C(F)(F)Sc1nc(-c2cccc(Cl)c2)c(-c2ccccc2)[nH]1 |  | > 130 | 
Fc1ccc(-c2nc(SC(F)(F)C(F)F)[nH]c2-c2ccccc2)cc1 | 0.18 | > 130 | 
FC(F)C(F)(F)Sc1nc(-c2ccc(Cl)c(Cl)c2)c(-c2ccccc2)[nH]1 |  | > 130 | 
CCSc1nc(-c2ccccc2)c(-c2ccccc2)[nH]1 | 100 | > 130 | 
CSc1nc(-c2ccc(Cl)cc2)c(-c2ccc(C(F)(F)F)cc2)[nH]1 |  | > 130 | 
CS(=O)(=O)c1nc(-c2ccc(Cl)cc2)c(-c2ccc(F)cc2)[nH]1 |  | > 130 | 
CCOc1ccc(-c2[nH]c(S(C)(=O)=O)nc2-c2ccccc2)cc1 |  | > 130 | Decrease (Rattus norvegicus [3]): 41%
COc1ccc(-c2[nH]c(SC)nc2-c2ccccc2)cc1 |  | > 130 | Decrease (Rattus norvegicus [4]): 35%
COc1ccc(-c2nc(SCC(F)(F)F)[nH]c2-c2ccc(OC)cc2)cc1 | 35 | > 135 | 
COc1ccc(-c2nc(S(=O)(=O)C(C)C)[nH]c2-c2ccc(OC)cc2)cc1 |  | > 130 | 

SMILES | ED50 (Rattus norvegicus [1]) [mg/kg] | ED50 (Mus musculus) [mg/kg] | further results
CS(=O)(=O)c1nc(-c2ccc(Cl)cc2)c(-c2ccccc2)[nH]1 |  | > 130 | 
C[S+]([O-])c1nc(-c2ccc(F)cc2)c(-c2ccc(F)cc2)[nH]1 (stereo not given) |  | > 130 | 
O=S(=O)(CCC(F)(F)C(F)(F)F)c1nc(-c2ccccc2)c(-c2ccccc2)[nH]1 | > 75 | > 130 | 
CSc1nc(-c2cccc(F)c2)c(-c2ccccc2)[nH]1 | 75 | > 130 | 
CSc1nc(-c2ccc(C)cc2)c(-c2ccc(C)cc2)[nH]1 |  | > 130 | Decrease (Rattus norvegicus [4]): 26%
COc1ccc(-c2[nH]c(S(=O)(=O)C(F)(F)C(F)F)nc2-c2ccccc2Cl)cc1 | 6 |  | 
[O-][S+](CC(F)(F)C(F)(F)F)c1nc(-c2ccccc2)c(-c2ccccc2)[nH]1 (stereo not given) | > 75 | > 130 | 
CSc1ccc(-c2[nH]c(SC(F)(F)C(F)F)nc2-c2ccc(F)cc2)cc1 | 1.6 | > 108 | 
CS(=O)(=O)c1nc(-c2ccc(C(F)(F)F)cc2)c(-c2ccccc2)[nH]1 |  | > 130 | Decrease (Rattus norvegicus [3]): 32%
CS(=O)(=O)c1nc(-c2ccc(Cl)c(Cl)c2)c(-c2ccccc2)[nH]1 |  | > 130 | Decrease (Rattus norvegicus [3]): 59%
FC(F)C(F)(F)Sc1nc(-c2cccc(Cl)c2)c(-c2cccc(Cl)c2)[nH]1 | 1.2 | > 130 | 
CS(=O)(=O)c1nc(-c2ccc(Cl)cc2)c(-c2ccc(C(F)(F)F)cc2)[nH]1 |  | > 135 | 
CSc1nc(-c2ccc(Cl)cc2)c(-c2ccc(F)cc2)[nH]1 |  | > 130 | 
Fc1ccc(-c2nc(SC(F)(F)C(F)F)[nH]c2-c2ccc(F)cc2)cc1 | 0.05 | > 81 | 
CSc1nc(-c2ccc(Cl)cc2)c(-c2ccc(Cl)cc2)[nH]1 | 4 | > 135 | 
CCCCSc1nc(-c2ccccc2)c(-c2ccccc2)[nH]1 | > 75 | > 130 | 
COc1ccc(-c2nc(SCC(C)=O)[nH]c2-c2ccc(OC)cc2)cc1 | 10 |  | 
C[S+]([O-])c1nc(-c2ccc(Cl)c(Cl)c2)c(-c2ccccc2)[nH]1 (stereo not given) |  | > 130 | Decrease (Rattus norvegicus [3]): 46%
CSc1nc(-c2ccc(Cl)c(Cl)c2)c(-c2ccccc2)[nH]1 |  | > 130 | Decrease (Rattus norvegicus [4]): 62%
CCCCS(=O)(=O)c1nc(-c2ccccc2)c(-c2ccccc2)[nH]1 | > 100 | > 130 | 
Fc1cccc(-c2nc(SC(F)(F)C(F)F)[nH]c2-c2ccccc2)c1 | 2.5 | > 130 | 
O=S(=O)(CC(F)(F)C(F)(F)F)c1nc(-c2ccccc2)c(-c2ccccc2)[nH]1 | > 100 | > 130 | 
Cl.Nc1ccc(-c2[nH]c(S(=O)(=O)C(F)(F)C(F)F)nc2-c2ccc(F)cc2)cc1 | > 3 |  | 
